C2C12 statin = suppression of simvastatin myotoxicity. C2C12 myotubes + simvastatin, ATP luminescence, 48 h; scaled: DMSO 0, geranylgeraniol control 100. rescue of ATP level, % at 7.49 µM. 0.78% of 330,000 active. AID 602340;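 active = mean ATP rescue above about 67%, or every replicate alone reaching that limit, limit read from the data, passing the limit was not always enough; inconclusive = no clear call, values can overlap the other calls; inactive = mean under the limit and some replicate under it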;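 note: myotubes were challenged with 10 µM simvastatin during compound exposure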
SR-BI DiI-HDL act = SR-BI HDL lipid transfer activation | CHO ldlA[mSR-BI] cells, DiI-HDL uptake fluorescence, 3 h; 100 = double the neutral-control signal | activation, % at 12.5 µM | 0.096% of 320,000 active;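 active = mean replicate activation of at least 60% and every replicate at or above 60%; inconclusive = mean or all-replicate condition met, but not both; inactive = mean below 60% and not all replicates reaching 60%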
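System: LDL receptor-deficient CHO ldlA cells overexpressing murine SR-BI | Timing: 3 h uptake period with compound, 37 °C | Medium: HEPES-buffered (25 mM, pH 7.4) F12 plus 0.5% BSA | Dosing: Single-point compound dose | Signal: Bottom-read fluorescence, 550/595 nm | Read-out: Retained DiI signal reflecting DiI-HDL uptake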
Vif inh = HIV Vif inhibition. HEK293T cells, Vif self-association by quenched fluorescence, imaging, 24 h. inhibition, % at 7.49 µM. 0.35% of 340,000 active; in the data active = inhibition above about 50%, passing the limit was not always enough; inconclusive = no clear call, values can overlap the other calls; inactive = below about 31%
SR-BI HDL uptake = inhibitors of mouse SR-BI mediated HDL lipid uptake; ldlA[mSR-BI] CHO cells, DiI-HDL uptake fluorescence, 3 h; 0.96% of 320,000 active; inhibition, % at 12.5 µM; Q61009;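 active = mean replicate inhibition of at least 70% and a set share of replicates each scoring 70 or more; inconclusive = meets just one of the two criteria; inactive = fails both criteria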
Target sequence (Q61009 whole entry, looked up): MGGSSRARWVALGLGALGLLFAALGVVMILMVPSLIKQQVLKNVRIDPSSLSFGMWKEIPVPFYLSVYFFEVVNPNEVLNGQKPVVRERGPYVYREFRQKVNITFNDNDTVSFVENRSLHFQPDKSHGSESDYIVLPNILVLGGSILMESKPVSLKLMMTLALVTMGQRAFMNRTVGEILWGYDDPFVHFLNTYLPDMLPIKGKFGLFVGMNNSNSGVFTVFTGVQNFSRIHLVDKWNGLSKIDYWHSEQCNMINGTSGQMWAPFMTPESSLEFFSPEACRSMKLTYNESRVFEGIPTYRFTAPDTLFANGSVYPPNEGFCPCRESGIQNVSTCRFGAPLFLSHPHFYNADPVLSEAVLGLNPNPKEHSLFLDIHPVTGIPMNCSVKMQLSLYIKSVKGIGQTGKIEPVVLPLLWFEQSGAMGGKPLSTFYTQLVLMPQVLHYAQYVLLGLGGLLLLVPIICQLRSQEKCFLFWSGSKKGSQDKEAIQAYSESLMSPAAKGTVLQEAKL
DiI quench = DiI fluorescence quenching in cell-free counter-screen. AC50, µM (series often up to 35 µM). cell-free DiI-HDL fluorescence quenching, 30 min. shares compounds with SR-BI HDL uptake. 20% of 470 active. AID 540326;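 active = quenching, a falling signal, with AC50 below a set limit tied to the top valid dose, actives reach about 32 µM in these data; inconclusive = no clear call, values can overlap the other calls; inactive = rising signal, and the rest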
Each line names hits and unclear results; the compound was inactive in the other large screens (follow-up assays come after a bar, where shown). The list is not random: actives were taken first. Their share in the collection is about 1.7%.

Cc1cc2oc(=O)cc(-c3ccccc3)c2c(C)c1-c1ccc(C(F)(F)F)cc1	SR-BI HDL uptake inconclusive | DiI quench inactive
C[C@H](CO)N1C[C@H](C)[C@@H](CN(C)CC2CCCC2)Oc2ncc(-c3ccc(C#N)cc3)cc2C1=O	none (no result: SR-BI DiI-HDL act, Vif inh, SR-BI HDL uptake)
CCCNC(=O)N(C)C[C@@H]1Oc2cc(C#CC3CC3)ccc2S(=O)(=O)N([C@H](C)CO)C[C@@H]1C	none (no result: SR-BI DiI-HDL act, Vif inh, SR-BI HDL uptake)
O=C1C2C3C=CC(C3)C2C(=O)N1c1cccc(N2C(=O)C3C4C=CC(C4)C3C2=O)n1 (configuration not stated)	none | DiI quench inactive
O=C(Nc1ccccc1)C1=C(O)CC(c2ccoc2)CC1=Nc1ccccc1 (configuration not stated)	SR-BI HDL uptake inconclusive (no result: C2C12 statin) | DiI quench inactive
Cc1ccc2nc(-c3ccc(NC(=O)CCS(=O)(=O)c4ccccc4)cc3)sc2c1	none (no result: C2C12 statin)
Cc1cc(C(=O)COC(=O)c2ccc(Cl)c(S(N)(=O)=O)c2)c(C)n1C1CC1	SR-BI HDL uptake 75 | DiI quench inactive
CO[C@@H]1CN(C)C(=O)c2cc(NC(=O)c3ccc(F)cc3)ccc2OC[C@@H](C)N(C(=O)CC2CC2)C[C@@H]1C	none (no result: SR-BI DiI-HDL act, Vif inh, SR-BI HDL uptake)
Cc1cccc(N2CCN(C(=O)COc3ccc4c(C)cc(=O)oc4c3C)CC2)c1C	SR-BI HDL uptake inconclusive | DiI quench inactive
COC(=O)c1sc2ccccc2c1NC(=O)c1ccc(S(=O)(=O)N2CC(C)CC(C)C2)cc1 (configuration not stated)	none (no result: C2C12 statin)
COc1ccc(CNC(=O)C(c2ccc(C)cc2)N(Cc2cccs2)C(=O)c2ccc3c(c2)OCCO3)cc1 (configuration not stated)	none (no result: Vif inh) | DiI quench inactive
CCCCCCC(=O)Nc1nc(C)c(-c2csc(Nc3ccc(Cl)cc3)n2)s1	SR-BI HDL uptake 120 | DiI quench 1.1µM
COc1ccc(NC(=O)C2CCN(C(=O)c3ccc(OC)cc3)CC2)cc1	SR-BI HDL uptake 115 (no result: Vif inh) | DiI quench inactive
CC1CCc2c(sc(Nc3nc4c(F)cccc4s3)c2C(N)=O)C1 (configuration not stated)	SR-BI HDL uptake 80 (no result: C2C12 statin) | DiI quench 3.3µM
Cc1nn(Cc2c(Cl)cccc2Cl)c(C)c1NC(=O)CCCn1nc([N+](=O)[O-])c(Cl)c1C	SR-BI HDL uptake 80 (no result: C2C12 statin) | DiI quench inactive
Cc1cc(SC(C)C(=O)Nc2ncc(Cl)cc2Cl)nc2ccccc12 (configuration not stated)	SR-BI HDL uptake 72 (no result: C2C12 statin) | DiI quench inactive
Cc1ccccc1C(=O)Nc1cc(NC(=O)c2ccccc2C)cc(C(=O)O)c1	none | DiI quench inactive
COc1cc(NC(=O)COc2ccccc2C)ccc1NC(=O)c1ccco1	none
COC(=O)c1[nH]c2c(c1C)C(=O)CC(c1cccs1)C2 (configuration not stated)	SR-BI HDL uptake 82 (no result: C2C12 statin) | DiI quench inactive
CCCNC(=O)[C@H]1[C@H](CO)[C@H]2Cn3c(cccc3=O)[C@H]2N1CCC(F)(F)F	none (no result: SR-BI DiI-HDL act, Vif inh, SR-BI HDL uptake)
CCn1ncc(/C=N\NC(=O)c2ccc3c(c2)c(C)c(C)n3Cc2ccccc2)c1C	none
CCc1ccc(NC(=O)C2CCCN(S(=O)(=O)c3ccc4[nH]c(=O)ccc4c3)C2)cc1 (configuration not stated)	C2C12 statin inconclusive, Vif inh inconclusive, SR-BI HDL uptake 104 | DiI quench inactive
CCN1C(=O)/C(=C2\C=Cc3cc(C)ccc3N2CC)OC1=S	none
C[C@@H]1CN([C@@H](C)CO)C(=O)c2cc(NC(=O)C3CCCCC3)ccc2O[C@H]1CN(C)C(=O)Nc1cccc2ccccc12	none (no result: SR-BI DiI-HDL act, Vif inh, SR-BI HDL uptake)
CC(=O)c1cccc(NC(=O)c2ccc3c(c2)CCN3S(=O)(=O)c2ccccc2)c1	SR-BI HDL uptake 91 | DiI quench inactive
Cc1sc(NC(=O)c2cccc([N+](=O)[O-])c2)c(C(N)=O)c1-c1ccc(C(C)(C)C)cc1	SR-BI HDL uptake 77 (no result: Vif inh) | DiI quench inactive
COc1ccc(S(=O)(=O)N[C@H]2CC[C@H](CC(=O)NCCc3ccccc3)O[C@@H]2CO)cc1	none (no result: SR-BI DiI-HDL act, Vif inh, SR-BI HDL uptake)
C=CCn1c(=O)c(C(=O)Nc2ccc(C)cn2)c(O)c2ccccc21	none
Cc1ccc(C)c(NC(=O)C(CC(=O)O)C2CCCO2)c1 (configuration not stated)	SR-BI HDL uptake 77 | DiI quench inactive
Cc1ccc(-c2nnc(N3CCC(C)CC3)c3ccccc23)cc1C	SR-BI HDL uptake 92 (no result: C2C12 statin) | DiI quench inactive
Cc1ccc(CC(NC(=O)c2ccccc2)C(=O)NC(Cc2ccccc2)C(=O)O)cc1 (configuration not stated)	none
COCc1cc(=O)oc2cc(NC(=O)c3ccc(C(C)(C)C)cc3)ccc12	SR-BI HDL uptake inconclusive | DiI quench inactive
COc1cc(NC(=O)c2ccc([N+](=O)[O-])o2)ccc1NC(=O)c1ccco1	none
COCCNC(=O)c1ccc(CS(=O)(=O)c2cccc(C(F)(F)F)c2)o1	SR-BI HDL uptake 75 (no result: Vif inh) | DiI quench inactive
O=C(c1ccc(S(=O)(=O)NCc2ccco2)cc1)N1CCN(Cc2ccccc2)CC1	none (no result: C2C12 statin) | DiI quench inactive
C/C=C/c1ccc2c(c1)O[C@@H](CN(C)C(=O)NCCC)[C@@H](C)CN([C@@H](C)CO)S2(=O)=O	none (no result: SR-BI DiI-HDL act, Vif inh, SR-BI HDL uptake)
O=C(Nc1cccc(-c2csc(Nc3ccc(Cl)cc3)n2)c1)c1cccc(C(F)(F)F)c1	SR-BI HDL uptake 110 | DiI quench 2.1µM
CCOC(=O)c1cc(NC(=O)Nc2ccccc2Cl)c(C)nc1C	none (no result: C2C12 statin)
O=C(Nc1ccccc1)c1ccc2c(c1)CCN2S(=O)(=O)c1ccccc1	SR-BI HDL uptake 76 | DiI quench inactive
O=C(CN1CCN(CC(=O)Nc2ccc3c(c2)OC2(CCCCC2)O3)CC1)Nc1cccc(F)c1	none | DiI quench inactive
Cc1ccc2oc(-c3cccc(NC(=O)c4cc(-n5cnnc5)ccc4Cl)c3)nc2c1	SR-BI HDL uptake 76 | DiI quench inactive
COc1ccc(OCC(O)Cn2c(Nc3cccc(C)c3)nc3c2c(=O)n(C)c(=O)n3C)cc1 (configuration not stated)	SR-BI HDL uptake 77 (no result: C2C12 statin) | DiI quench inactive
O=S(=O)(c1ccccc1)c1cnc(-c2ccccc2)nc1N1CCCCC1	SR-BI HDL uptake inconclusive (no result: C2C12 statin) | DiI quench inactive
O=C(NC1CC1)c1ccc(CN(c2ccccc2)S(=O)(=O)c2ccccc2)cc1	SR-BI HDL uptake inconclusive (no result: C2C12 statin) | DiI quench inactive
COc1ccc(-c2nnn(CC(=O)N(CC(=O)NC3CCCC3)c3cccc(C)c3)n2)cc1OC	SR-BI HDL uptake 83 | DiI quench inactive
CC(C)(C)C(=O)NC1CC2CCCC(C1)N2C(=O)Nc1ccccc1 (configuration not stated)	none
O=C(Nc1nc(-c2ccccn2)cs1)c1ccc(-c2ccccc2F)o1	none | DiI quench inactive
O=C(NC(=S)Nc1ccccn1)c1ccco1	none (no result: C2C12 statin)
COc1ccc([C@H]2/C=C\CN(S(=O)(=O)c3ccc4ccccc4c3)[C@@H](C)C(=O)N2Cc2ccc(F)cc2)cc1	SR-BI HDL uptake 72 | DiI quench inactive
COCCOC(=O)c1[nH]c2c(c1C)C(=O)CC(c1ccco1)C2 (configuration not stated)	SR-BI HDL uptake inconclusive | DiI quench inactive
CC(=O)Nc1cc(NC(C)=O)cc(C(=O)OCC(=O)N(c2ccccc2)C2CCS(=O)(=O)C2)c1 (configuration not stated)	none | DiI quench inactive

Screening results: PubChem BioAssay, Broad Institute
